Laboratory results from ChEMBL document CHEMBL1121536, “C(14)-fluorinated prostaglandins: synthesis and biological evaluation of the methyl esters of (+)-14-fluoro-, (+)-15-epi-14-fluoro-, (+)-13(E)-14-fluror-, and (+)-13(E)-15-epi-14-fluoroprostaglandin F2 alpha” (1980).

Assays:
[1] = test system: Cricetinae gen. sp.; experiment: The compound was evaluated for the hamster uterine contraction in vitro on uterine strips
[2] = test system: Cricetinae gen. sp.; experiment: The compound was evaluated for the antifertility activity in hamster at 12.5 ug administered subcutaneously; type: functional, Cricetulus griseus
Summary of the method: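 Hamsters were dosed subcutaneously, daily, in groups of ten. The minimum effective dose was the lowest dose per hamster per day giving no pregnancies (no implants) in the group. Potency was derived by comparing each compound's minimum effective dose with that of natural PGF2α.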

[3] = test system: Gerbillinae; experiment: The compound was evaluated for the gerbil colon contraction in vitro on colon strips

| SMILES | relative potency (PGF2α = 1) [1] | relative potency (PGF2α = 1) [2] | relative potency (PGF2α = 1) [3] |
| --- | --- | --- | --- |
| CCCCC[C@@H](O)/C(F)=C\[C@@H]1[C@@H](C/C=C\CCCC(=O)OC)[C@@H](O)C[C@H]1O | 0.36 | > 1 | 0.15 |
| CCCCC[C@@H](O)/C(F)=C/[C@@H]1[C@@H](C/C=C\CCCC(=O)OC)[C@@H](O)C[C@H]1O | 0.025 | 0.5 | 0.0034 |
| CCCCC[C@H](O)/C(F)=C/[C@@H]1[C@@H](C/C=C\CCCC(=O)OC)[C@@H](O)C[C@H]1O | 0.263 | < 0.5 | 0.023 |
| CCCCC[C@H](O)/C(F)=C\[C@@H]1[C@@H](C/C=C\CCCC(=O)OC)[C@@H](O)C[C@H]1O | 0.0002 | < 0.1 | 0.002 |
| CCCCC[C@H](O)/C=C/[C@@]1(F)[C@H](O)C[C@H](O)[C@@H]1C/C=C\CCCC(=O)OC | 0.28 | 12.5 | 0.001 |
| CCCCC[C@@H](O)/C=C/[C@@]1(F)[C@H](O)C[C@H](O)[C@@H]1C/C=C\CCCC(=O)OC | 0.022 | 1 | 0.011 |
